CHOP inhibitor: inhibitors of CHOP induction in ER stress response; CHO-K1 CHOP-promoter luciferase, tunicamycin-induced, 15-18 h; inhibition, % at 10 µM; hit rate 3.8% among 220,000;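 active = compounds that reduced the stress-induced luciferase reporter signal by more than about 70% of percent inhibition, limit read from the data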;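 also: 0% = tunicamycin plus vehicle and 100% = wells without tunicamycin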
TMEM16A inh: inhibitors of mouse TMEM16A calcium-activated chloride channel. HEK293 TMEM16A/YFP iodide influx fluorescence, ionomycin. hit rate 1.2% among 310,000. normalized B-score (activity score, 25-100; higher = stronger inhibition) at 10 µM. Q8BHY3;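 active = ratio plate-corrected score three or more library SD toward inhibition, starting fluorescence score within five deviations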;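 also: score derived from kinetic fluorescence span divided by baseline fluorescence per well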
Target sequence (Q8BHY3 whole entry, looked up): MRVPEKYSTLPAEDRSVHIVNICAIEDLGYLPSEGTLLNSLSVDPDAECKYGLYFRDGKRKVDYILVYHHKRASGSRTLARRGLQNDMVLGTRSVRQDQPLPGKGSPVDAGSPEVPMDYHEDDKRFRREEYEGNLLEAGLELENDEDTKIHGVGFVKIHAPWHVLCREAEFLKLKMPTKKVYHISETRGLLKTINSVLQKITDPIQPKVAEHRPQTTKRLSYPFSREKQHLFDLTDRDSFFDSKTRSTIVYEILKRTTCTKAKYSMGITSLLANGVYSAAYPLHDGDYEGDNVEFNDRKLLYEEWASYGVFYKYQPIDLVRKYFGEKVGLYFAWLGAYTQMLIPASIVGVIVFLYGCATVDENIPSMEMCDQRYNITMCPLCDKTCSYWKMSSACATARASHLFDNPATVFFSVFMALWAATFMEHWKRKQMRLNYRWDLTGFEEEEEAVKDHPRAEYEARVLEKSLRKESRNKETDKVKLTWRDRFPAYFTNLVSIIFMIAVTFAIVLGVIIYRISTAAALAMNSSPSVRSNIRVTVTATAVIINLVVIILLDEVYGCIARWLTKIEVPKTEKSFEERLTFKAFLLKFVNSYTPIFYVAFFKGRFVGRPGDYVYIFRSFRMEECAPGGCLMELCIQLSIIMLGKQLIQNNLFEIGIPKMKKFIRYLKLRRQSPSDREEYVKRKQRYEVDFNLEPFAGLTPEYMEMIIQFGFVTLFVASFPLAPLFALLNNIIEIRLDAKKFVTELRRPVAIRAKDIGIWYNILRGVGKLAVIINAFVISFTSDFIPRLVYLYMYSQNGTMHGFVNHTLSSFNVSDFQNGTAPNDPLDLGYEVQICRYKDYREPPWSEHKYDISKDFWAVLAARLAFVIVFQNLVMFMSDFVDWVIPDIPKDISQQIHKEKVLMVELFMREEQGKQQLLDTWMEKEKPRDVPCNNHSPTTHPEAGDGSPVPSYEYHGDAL
ANO1 activ: activates or potentiates the mouse TMEM16A chloride channel; Q8BHY3; HEK293 TMEM16A/YFP-H148Q/I152L, iodide quench fluorescence; hits give low values; B-score at 10 µM; hit rate 0.3% among 340,000; AID 623877;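 active = fluorescence-ratio B-score plate-corrected deviation score at least 3 library SD below zero, with starting fluorescence score within 5 deviations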;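 also: channel opened by trigger with iodide after compound preincubation; score built on the fluorescence ratio of max minus min over baseline; more negative score means more quench and so TMEM16A activation or potentiation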
UPR CHOP act: apoptotic UPR (CHOP) activation; CHO-CHOP luciferase reporter, luminescence; percent of tunicamycin response over DMSO baseline; activation, % at 10 µM; hit rate 0.34% among 330,000; AID 449763;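 active = at 10 µM dose, activation of 40% or more, normalized to positive control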;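 also: 100% = tunicamycin at 10 µg/mL and 0% = DMSO alone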
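Test system: CHO CHOP reporter cells. Input: 500 CHO-CHOP cells per well. Medium: F12 with 10% FBS. Technique: luciferase luminescence. Measure: percent activation relative to tunicamycin control. Dosing: 10 µM compound, 0.5% DMSO. Timing: 16-18 h cell attachment, then 6 h compound exposure, 37 °C.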
UPR XBP1 act: activators of adaptive arm of unfolded protein response (XBP1) | CHO-XBP1 luciferase reporter, IRE1-XBP1 UPR activation, luminescence; percent of tunicamycin response, DMSO as zero | activation, % at 20 µM | hit rate 0.33% among 330,000 | AID 463104;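 active = versus positive control, 20 µM dose yields 30% or more activation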;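 also: 100% = tunicamycin at 10 µg/mL and 0% = DMSO only wells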
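Test system: CHO-XBP1 luciferase reporter cells | Buffer or medium: Serum-containing F12 medium, 10% FBS | Schedule: 6 h compound exposure at 37 °C, 5% CO2 | Detection: Steady-Glo luciferase glow luminescence, 10 min after reagent addition | Read-out basis: Activation, % of tunicamycin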
Lipid droplet: hepatic lipid droplet formation modulation. inhibition, % at 6.5 µM. AID 1656. hit rate 0.4% among 240,000. AML12 mouse hepatocytes, oleate lipid droplets, BODIPY imaging;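 active = lipid droplet intensity inhibited by at least 50%, with more than 500 cells counted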
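System: AML12 hepatocytes (mouse). Probe or stimulus: oleic acid at 100 µM to induce lipid droplet formation. Times: overnight treatment with compound plus oleate. Detection: Image-based BODIPY and DAPI two-channel analysis. Evaluation: percent inhibition of filter-corrected integrated lipid droplet intensity per well.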
XBP1 UPR conf: confirmation of adaptive unfolded protein response (XBP1) activators. activation, % at 20 µM. shares compounds with UPR XBP1 act. hit rate 63% among 1,000. CHO-XBP1 IRE1-XBP1 luciferase reporter, luminescence;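 active = reporter signal at least 30% of the positive control's activation in two or more of four replicate wells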;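 also: plate controls were DMSO negative control for no effect and tunicamycin 10 µg/mL positive control for full effect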
* hit, by the source's call; i = inactive; x = no result given. Most compounds without a hit are left out; they make up all but 4.2% or so of the library.

SMILES	CHOP inhibitor	TMEM16A inh	ANO1 activ	UPR CHOP act	UPR XBP1 act	Lipid droplet	XBP1 UPR conf
COc1cc(/C=C/c2ccc3cccc(O)c3n2)ccc1O	x	i	i	28	60*	-7	36*
O=[N+]([O-])c1cccc(/C=C/c2nc(C=Nc3ccccc3)c(O)o2)c1	8	i	i	2	36*	2	24
CCn1nc(C)cc1C(=O)Sc1cccc(Cl)c1	-34	i	i	5	49*	-2	5
Cc1cc(NC(=O)c2cc(-c3ccncc3)nc3c(C)cccc23)no1	x	i	i	8	153*	1	184*
Cc1ccccc1NC(=O)CCC(=O)N/N=C/c1ccncc1	x	i	i	0	-3	x	x
Cc1cc(C)c(S(=O)(=O)NCC(=O)NCc2cc(=O)n(C)c(=O)n2C)c(C)c1	x	i	i	1	-2	3	x
Cn1c(N2CCN(S(=O)(=O)c3ccc(Cl)cc3)CC2)nc2ccccc21	18	i	i	1	-3	5	x
Fc1ccc(Oc2nc(-c3ccccn3)nc3ccccc23)cc1	-61	i	i	24	13	2	x
CCCN1CCc2c(sc(NC(=O)c3ccc(S(=O)(=O)N(C)c4ccccc4)cc3)c2C(N)=O)C1	x	i	i	3	40*	-1	5
CCCC(=O)c1ccc(N2CCOCC2)c(F)c1	37	i	i	6	0	x	x
Cc1cccc(N2CCN(C(=O)CCC(=O)N3CCOc4ccc(Cl)cc43)CC2C)c1 (stereo not given)	x	i	i	1	-2	-1	x
COc1cc(NS(=O)(=O)c2ccc(NC(=S)Nc3ccccc3)cc2)nc(OC)n1	x	i	i	-1	-2	-7	x
CN(C)CCCN(C(=O)c1cc(-c2cccs2)nc2ccccc12)c1nc2ccc(F)cc2s1	x	i	i	5	33*	-1	40*
N#C/C(=C/c1ccc(N2CCCC2)c([N+](=O)[O-])c1)c1nc2ccccc2[nH]1	78*	i	i	12	131*	x	87*
CCc1ccc(/C(C)=N\Nc2ccc([N+](=O)[O-])cc2)cc1	69	i	i	0	2	x	x
COc1cc(C)ccc1OCc1cc(C(=O)NCCN2CCOCC2)no1	x	i	i	4	0	0	x
Cc1cc(C(=O)N/N=C/c2ccc(-c3cccc(Br)c3)o2)n[nH]1	-13	i	i	9	32*	x	4
CC(=O)N1c2ccc(S(=O)(=O)NCc3ccco3)cc2CC1C (stereo not given)	x	i	i	0	-1	12	x
COc1ccccc1NC(=O)NC1CCS(=O)(=O)C1 (stereo not given)	x	i	i	3	13	18	x
C=CCn1c(SCC(=O)N2CCOCC2)nc2c([nH]c3ccccc32)c1=O	x	i	i	0	-4	5	x
c1cc(SC2CCCCC2)cc(-c2nc3cnccn3c2NC2CCCCC2)c1	x	x	i	8	196*	x	171*
C[C@H](CO)N1C[C@H](C)[C@@H](CN(C)C(=O)Nc2ccc(C(F)(F)F)cc2)Oc2c(NS(=O)(=O)c3ccccc3)cccc2C1=O	x	x	i	2	-4	x	x
CCCCCCOc1ccc(C(CC(N)=O)C(=O)O)cc1 (stereo not given)	3	i	i	1	-1	11	x
CCOC(=O)c1sc(NC(=O)CN2C(=O)NC3(CCC(C)CC3)C2=O)c(C(=O)OCC)c1C (stereo not given)	x	x	i	12	31*	x	24
CN(C)CC/C=C1\c2ccc(F)cc2Sc2cc(F)c(Cl)cc21	x	i	i	2	86*	x	122*
Cc1ccccc1OCCC(=O)OCC(=O)N(C)c1c(N)n(Cc2ccccc2)c(=O)[nH]c1=O	x	i	i	0	-4	-2	x

High-throughput results from PubChem.
